From ChEMBL document CHEMBL3414477, “Synthesis, biological investigation and molecular docking study of N-malonyl-1,2-dihydroisoquinoline derivatives as brain specific and shelf-stable MAO inhibitors” (Eur J Med Chem, 2015) come the findings set out here.

A word on the IC50: it is the point on the concentration scale where inhibition reaches its midpoint. Usually half-life stands for the time needed for the level to fall by half in the phase considered.

In series [1] the target is T1, Amine oxidase [flavin-containing] A (Bos taurus, UniProt P21398).
T1 sequence (P21398 whole entry): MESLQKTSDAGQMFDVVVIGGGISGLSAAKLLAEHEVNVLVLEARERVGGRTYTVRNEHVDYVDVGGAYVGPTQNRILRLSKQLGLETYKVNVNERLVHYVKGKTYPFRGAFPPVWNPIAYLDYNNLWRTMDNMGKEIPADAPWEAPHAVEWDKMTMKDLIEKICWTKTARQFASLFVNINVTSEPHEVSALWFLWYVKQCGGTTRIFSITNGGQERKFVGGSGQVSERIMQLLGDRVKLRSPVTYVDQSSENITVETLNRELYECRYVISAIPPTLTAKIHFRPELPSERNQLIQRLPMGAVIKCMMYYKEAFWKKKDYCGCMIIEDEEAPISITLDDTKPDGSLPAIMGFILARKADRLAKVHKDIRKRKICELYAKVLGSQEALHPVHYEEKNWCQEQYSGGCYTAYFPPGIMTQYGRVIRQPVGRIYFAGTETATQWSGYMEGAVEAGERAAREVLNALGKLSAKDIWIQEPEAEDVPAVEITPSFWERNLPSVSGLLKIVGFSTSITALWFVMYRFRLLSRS
Nature of the series: Inhibition of bovine brain mitochondria MAO-A by spectrofluorimetry.

The target of series [2] is T2, Amine oxidase [flavin-containing] B (Bos taurus, UniProt P56560).
T2 sequence (P56560 whole entry): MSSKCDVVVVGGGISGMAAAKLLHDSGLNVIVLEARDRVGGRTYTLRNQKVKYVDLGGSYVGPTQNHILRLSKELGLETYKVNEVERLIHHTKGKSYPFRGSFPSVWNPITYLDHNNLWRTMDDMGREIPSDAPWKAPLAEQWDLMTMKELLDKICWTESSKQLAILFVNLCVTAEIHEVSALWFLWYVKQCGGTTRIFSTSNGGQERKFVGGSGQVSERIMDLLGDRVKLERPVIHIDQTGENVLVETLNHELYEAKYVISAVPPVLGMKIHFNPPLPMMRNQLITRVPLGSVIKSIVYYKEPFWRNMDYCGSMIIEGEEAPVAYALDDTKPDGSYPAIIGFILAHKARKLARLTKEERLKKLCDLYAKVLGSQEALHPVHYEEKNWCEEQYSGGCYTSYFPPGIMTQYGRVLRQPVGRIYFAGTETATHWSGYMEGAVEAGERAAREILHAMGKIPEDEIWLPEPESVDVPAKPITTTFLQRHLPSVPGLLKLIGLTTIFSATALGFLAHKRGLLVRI
The series is described as follows: Inhibition of bovine brain mitochondria MAO-B by spectrofluorimetry.

The species entered for series [3] is Bos taurus. Nature of the series: Selectivity index, ratio of IC50 for bovine brain mitochondria MAO-B to IC50 for bovine brain mitochondria MAO-A. Summed up:
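Bovine brain mitochondria (6 mg/mL suspension) in 0.25 M phosphate buffer, pH 7.4, were used with 0.1 mM clorgyline or L-deprenyl to isolate MAO-A or MAO-B. Compounds at five concentrations in propylene glycol were preincubated for 20 min, then 2.5 mM kynuramine was added for 60 min at 37 °C. The reaction was stopped with perchloric acid, made alkaline with NaOH and read fluorimetrically in duplicate. IC50 was reported, and SI = MAO-B IC50 / MAO-A IC50.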

Series [4] is described as follows: Chemical stability of the compound in 30% aqueous hydrogen peroxide assessed as apparent pseudo first order rate constant of disappearance by reverse-phase HPLC analysis. The format is physicochemical. The following applies: buffer. Summed up: (§1)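 Reagents were 10% methanolic silver nitrate or 30% aqueous hydrogen peroxide. The compound and its metabolites were measured by a validated reverse-phase HPLC method. Pseudo first order disappearance was fitted by linear regression of ln peak area against time, and t1/2 was derived from the rate constant.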

Series [5] can be described thus: Stability of the compound in 20% rabbit brain homogenate assessed as half life by reverse-phase HPLC analysis. The format is ADME, tissue-based, Oryctolagus cuniculus. The method, boiled down:
(§2)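 Rabbit brains were homogenized in 4 volumes of ice-cold isotonic 0.2 M phosphate buffer, pH 7.4, giving a 20% homogenate that was equilibrated at 37 °C. Methanolic compound solution (2 × 10^-4 M stock) was added and the mix held at 37 °C. Samples were taken at 5, 60, 120, 180 and 240 min, quenched in ice-cold methanol, frozen, centrifuged and run on HPLC. The pseudo first order rate came from ln peak area versus time (n = 5), and t1/2 was derived.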

For series [6], the system named is Brain. The series is described as follows: Drug metabolism in Sprague-Dawley rat brain assessed as 2-(isoquinolin-2(1H)-yl)-3-oxo-3-(phenethylamino)propanoate at 20 mg/kg, iv. On the set-up: dose 20 mg/kg, route intravenous. The format is ADME, organism-based. The settings on record: in vivo. The method, boiled down: (§3)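 Female Sprague Dawley rats (65–70 g, 3 per group) were anesthetized with urethane and given 20 mg/kg in DMSO (25 mg/mL) via the external jugular vein. At 5, 15, 30, 45, 60 and 75 min, eyeball blood was taken into acetonitrile. Brains were removed, washed, homogenized in water plus 5% DMSO/acetonitrile and centrifuged at 4000 rpm for 10 min. Supernatants were analysed by HPLC, with DMSO-injected controls.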

Series [7] can be described thus: Chemical stability of the compound in 30% aqueous hydrogen peroxide assessed as half life by reverse-phase HPLC analysis. The format is physicochemical. The method, boiled down: as §1
A short description of series [8]: Chemical stability of the compound in 10% methanolic silver nitrate assessed as apparent pseudo first order rate constant of disappearance by reverse-phase HPLC analysis. In kind it is physicochemical. The method, boiled down: as §1
In series [9] the test system is Brain. The series is described as follows: Drug metabolism in Sprague-Dawley rat brain assessed as 2-(isoquinolinium-2-yl)-3-oxo-3-(phenethylamino)propanoate at 20 mg/kg, iv. In kind it is ADME, organism-based. Further details: dose 20 mg/kg, route intravenous. The following applies: in vivo. The method, boiled down:
as §3

A short description of series [10]: Chemical stability of the compound in 10% methanolic silver nitrate assessed as half life by reverse-phase HPLC analysis. In kind it is physicochemical. The method, boiled down:
as §1

Series [11] in a line: Shelf-life stability of the compound in phosphate buffer at pH 7.4 assessed as apparent pseudo first order rate constant of disappearance by reverse-phase HPLC analysis. The format is physicochemical. Summed up:
(§4)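 1 mL of freshly prepared 2 × 10^-4 M methanolic solution (stock) was added to 5 mL of 0.2 M phosphate buffer, pH 5.8 or 7.4, at about 37 °C. Tubes were kept in the dark for 3 days and sampled at 5, 180, 1880 and 2440 min for reverse-phase HPLC. The rate constant came from linear regression of ln peak area against time, and t1/2 was derived from it.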

Series [12] has as its system Brain. The series is described as follows: Drug distribution in Sprague-Dawley rat brain measured per gram at 20 mg/kg, iv. The settings on record: in vivo. The format is ADME, organism-based. Further details: dose 20 mg/kg, route intravenous. Summed up:
as §3

A short description of series [13]: Shelf-life stability of the compound in phosphate buffer at pH 5.8 assessed as apparent pseudo first order rate constant of disappearance by reverse-phase HPLC analysis. The format is physicochemical. Summed up: as §4
Series [14] is described as follows: Shelf-life stability of the compound in phosphate buffer at pH 7.4 assessed as half life by reverse-phase HPLC analysis. In kind it is physicochemical. The method, boiled down: as §4
For series [15], the system named is Brain. The series is described as follows: Stability of the compound in 20% rabbit brain homogenate assessed as apparent pseudo first order rate constant of disappearance by reverse-phase HPLC analysis. In kind it is ADME, tissue-based, Oryctolagus cuniculus. The method, boiled down: as §2
Series [16] is described as follows: Shelf-life stability of the compound in phosphate buffer at pH 5.8 assessed as half life by reverse-phase HPLC analysis. In kind it is physicochemical. The method, boiled down:
as §4

Series [17] concerns Plasma. Nature of the series: Stability of the compound in 80% mouse plasma assessed as apparent pseudo first order rate constant of disappearance by reverse-phase HPLC analysis. In kind it is ADME, cell-free. Summed up: (§5)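 Heparinized mouse blood was spun at 4000 rpm for 20 min, and the plasma was diluted to 80% with 0.2 M phosphate buffer, pH 7.4, then prewarmed at 37 °C. Methanolic compound solution (2 × 10^-4 M stock) was added and the mix held at 37 °C. Samples were taken at 5–240 min, quenched in ice-cold methanol, frozen, centrifuged and run on HPLC. Rate came from ln peak area versus time (n = 5), and t1/2 was derived.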

The test system of series [18] is Blood. Nature of the series: Drug metabolism in Sprague-Dawley rat blood assessed as 2-(isoquinolinium-2-yl)-3-oxo-3-(phenethylamino)propanoate measured during first 15 mins at 20 mg/kg, iv. The format is ADME, organism-based. On the set-up: dose 20 mg/kg, route intravenous. The settings on record: in vivo, 0.25 h. The method, boiled down: as §3
The nature of series [19]: Stability of the compound in 80% mouse plasma assessed as half life by reverse-phase HPLC analysis. The format is ADME, cell-free. Summed up:
as §5

Molecules are shown by their SMILES.

Regarding `CCOC(=O)C(C(=O)N/N=C/c1ccc(Cl)cc1)[n+]1ccc2ccccc2c1` (stereo unspecified), the IC50 in series [1] was determined as 0.066 µM; in series [2] it was 360 µM. Further, in series [3], the Selectivity Index came to 5400.
Turning to `CCOC(=O)C(C(=O)NCCc1ccccc1)N1C=Cc2ccccc2C1` (stereo unspecified), the K amounted to 0.0181 min⁻¹ in series [4]; 0.0217 min⁻¹ in [8]; 0.00114 min⁻¹ in [11]; 0.000561 min⁻¹ in series [13]; 3.82 ×10⁻³ /min in series [15]; 6.81 ×10⁻³ /min in series [17]. In addition, the half-life in [5] turned out to be 3.02 h; in series [7] it was 0.637 h; in [10] it was 0.532 h; in [14] it was 10.1 h; in series [16], 20.6 h; in series [19], 1.7 h. For the same compound, the Drug metabolism result in series [6], in [9] and in [18] was “metabolite_detected” throughout. The Drug uptake in [12] was 145.1 µg/g.
On to `N/N=C/c1ccc(Cl)cc1`, for which the IC50 came to 0.0039 µM in series [1] and 7400 µM in series [2]. In addition, the Selectivity Index in series [3] was 1.89e+06.
In the same order, the values of `CCOC(=O)C(C(=O)N/N=C/c1ccc([N+](=O)[O-])cc1)[n+]1ccc2ccccc2c1` (stereo unspecified) are 0.0038 µM, 7400 µM and 1.94e+06.
As to `CCOC(=O)C(C(=O)NCCc1ccccc1)[n+]1ccc2ccccc2c1` (stereo unspecified), the IC50 was 0.0062 µM in series [1] and 77 µM in series [2]. Besides, the Selectivity Index in series [3] was 12400.
For `N/N=C/c1ccc([N+](=O)[O-])cc1`, the results for the IC50 in [1] and in series [2] were 0.049 µM and 380 µM, respectively. Also, in series [3], the Selectivity Index turned out to be 9500.
